The source made the active and inactive calls. The calls are words filed in the database; no cut-off is given here.
What was measured:
MCF7 [1] = assay: Increase in endogenous ceramide level in human MCF7 cells at 10 to 50 uM after 24 hrs; assay type: functional, cell-based
Outline: (§1)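 MCF7 cells grown in RPMI 1640 with 10% FCS at 37 °C in 5% CO2. Seeded near 50% density and treated 24 h later with compound in ethanol (0.1% final); controls got ethanol alone. Cells washed in cold PBS and extracted. Cer species, Sph and S1P measured by HPLC-MS/MS (C8 column, positive-ion MRM) against internal standards and calibration curves. Results given as pmol/nmol phospholipid phosphate, relative to ethanol controls.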

MCF7 [2] = assay: Decrease in endogenous sphingosine level in human MCF7 cells at 10-50 uM after 24 hrs; assay type: functional, cell-based
Outline: (§2)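 MCF7 cells grown in RPMI 1640 with 10% FCS at 37 °C, 5% CO2. Seeded at ~50% density (1×10^6 cells), treated 24 h later with compounds in ethanol (0.1% final); controls got ethanol only. Cells washed in cold PBS and lipids extracted. Cer species and Sph quantified by HPLC-MS/MS (MRM, positive ion) against internal standards and calibration curves. Values given as pmol/nmol phospholipid and compared with ethanol controls.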

MCF7 [3] = assay: Inhibition of endogenous sphingosine level in human MCF7 cells at 10 uM after 2.5 hrs; assay type: functional, cell-based; outline: as §1
MCF7 [4] = assay: Increase in endogenous C24-ceramide level in human MCF7 cells at 10 uM upto 2.5 hrs; assay type: functional, cell-based; outline: as §2
MCF7 [5] = assay: Increase in endogenous sphingosine level in human MCF7 cells at 10 uM within 30 mins; assay type: functional; outline: as §1
MCF7 [6] = assay: Growth inhibition of human MCF7 cells after 48 hrs; assay type: functional, cell-based
MCF7 [7] = assay: Increase in endogenous C24:1-ceramide level in human MCF7 cells at 10 uM within 30 mins; assay type: functional, cell-based; outline: as §1
MCF7 [8] = assay: Increase in endogenous C16-ceramide level in human MCF7 cells at >25 uM after 24 hrs; assay type: functional, cell-based; outline: as §2
MCF7 [9] = assay: Decrease in endogenous C24:1-ceramide level in human MCF7 cells at 10 uM upto 2.5 hrs; assay type: functional, cell-based; outline: as §2
MCF7 [10] = assay: Increase in endogenous ceramide level in human MCF7 cells at 50 uM after 24 hrs; assay type: functional; outline: as §1
MCF7 [11] = assay: Increase in endogenous C24-ceramide level in human MCF7 cells at 10 uM within 30 mins; assay type: functional, cell-based; outline: as §1
MCF7 [12] = assay: Increase in endogenous C16-ceramide level in human MCF7 cells at 10 uM within 30 mins; assay type: functional, cell-based; outline: as §2
MCF7 [13] = assay: Decrease in endogenous C24-ceramide level in human MCF7 cells upto 20 uM after 24 hrs; assay type: functional; parameters: scale not given: the % may be the effect or the level left; outline: as §2
MCF7 [14] = assay: Decrease in endogenous sphingosine level in human MCF7 cells at 10 uM upto 2.5 hrs; assay type: functional, cell-based; outline: as §2
MCF7 [15] = assay: Decrease in endogenous ceramide level in human MCF7 cells at 10 uM after 24 hrs; assay type: functional; parameters: scale not given: the % may be the effect or the level left; outline: as §2
MCF7 [16] = assay: Decrease in endogenous C24-ceramide level in human MCF7 cells at 10 uM after 18 hrs; assay type: functional, cell-based; outline: as §2
MCF7 [17] = assay: Increase in endogenous C24:1-ceramide level in human MCF7 cells at >30 uM after 24 hrs; assay type: functional, cell-based; outline: as §1
MCF7 [18] = assay: Decrease in endogenous sphingosine level in human MCF7 cells at 50 uM after 24 hrs; assay type: functional; parameters: scale not given: the % may be the effect or the level left; outline: as §2
MCF7 [19] = assay: Decrease in endogenous sphingosine level in human MCF7 cells at 5 uM after 24 hrs; parameters: scale not given: the % may be the effect or the level left
MCF7 [20] = assay: Decrease in endogenous C16-ceramide level in human MCF7 cells at 10 uM after 18 hrs; assay type: functional, cell-based; outline: as §2
MCF7 [21] = assay: Decrease in endogenous sphingosine level in human MCF7 cells at 20 uM after 24 hrs; assay type: functional, cell-based; outline: as §2
MCF7 [22] = assay: Decrease in endogenous C24:1-ceramide level in human MCF7 cells upto 20 uM after 24 hrs; assay type: functional; parameters: scale not given: the % may be the effect or the level left; outline: as §2
MCF7 [23] = assay: Increase in endogenous C24:1-ceramide level in human MCF7 cells after 24 hrs; assay type: functional; outline: as §1
MCF7 [24] = assay: Increase in endogenous C14-ceramide level in human MCF7 cells at 10 uM within 30 mins; assay type: functional; outline: as §2
MCF7 [25] = assay: Increase in endogenous sphingosine level in human MCF7 cells at 10 uM after 5 hrs; assay type: functional; outline: as §1
MCF7 [26] = assay: Induction of endogenous C24:1-ceramide formation in human MCF7 cells after 10 hrs; assay type: functional; outline: as §1
MCF7 [27] = assay: Induction of endogenous C14-ceramide formation in human MCF7 cells after 10 hrs; assay type: functional; outline: as §1
MCF7 [28] = assay: Increase in endogenous C14-ceramide level in human MCF7 cells after 24 hrs; assay type: functional; outline: as §2
MCF7 [29] = assay: Induction of endogenous C16-ceramide formation in human MCF7 cells after 10 hrs; assay type: functional; outline: as §1
MCF7 [30] = assay: Increase in endogenous sphingosine-1-phosphate level in human MCF7 cells after 5 to 10 hrs; assay type: functional, cell-based; outline: as §1
MCF7 [31] = assay: Increase in endogenous ceramide level in human MCF7 cells upto 10 uM after 24 hrs; assay type: functional; outline: as §1
MCF7 [32] = assay: Increase in endogenous sphingosine level in human MCF7 cells >5 uM after 24 hrs; assay type: functional, cell-based; outline: as §1
MCF7 [33] = assay: Increase in endogenous sphingosine level in human MCF7 cells after 24 hrs; assay type: functional; outline: as §1
MCF7 [34] = assay: Increase in endogenous C16-ceramide level in human MCF7 cells after 24 hrs; assay type: functional; outline: as §2
MCF7 [35] = assay: Increase in endogenous ceramide level in human MCF7 cells at 10 uM after 24 hrs; assay type: functional; outline: as §1
MCF7 [36] = assay: Increase in endogenous C16-ceramide level in human MCF7 cells at 50 uM after 24 hrs; assay type: functional; outline: as §2
MCF7 [37] = assay: Increase in endogenous C24-ceramide level in human MCF7 cells at 10 uM after 1 to 2.5 hrs; assay type: functional, cell-based; outline: as §2
MCF7 [38] = assay: Decrease in endogenous sphingosine level in human MCF7 cells upto 10 uM after 48 hrs; assay type: functional; parameters: scale not given: the % may be the effect or the level left; outline: as §2
MCF7 [39] = assay: Increase in endogenous sphingosine level in human MCF7 cells at 10 uM after 24 hrs; assay type: functional; outline: as §1
MCF7 [40] = assay: Increase in endogenous C24:1-ceramide level in human MCF7 cells at 10 uM after 1 to 2.5 hrs; assay type: functional, cell-based; outline: as §1
MCF7 [41] = assay: Increase in endogenous sphingosine level in human MCF7 cells at 10 uM after 1 to 2.5 hrs; assay type: functional, cell-based; outline: as §1
MCF7 [42] = assay: Increase in endogenous sphingosine level in human MCF7 cells upto 10 uM after 24 hrs; assay type: functional, cell-based; outline: as §1
MCF7 [43] = assay: Decrease in endogenous sphingosine level in human MCF7 cells at 50 uM after 24 hrs; parameters: scale not given: the % may be the effect or the level left

## CCCCCCCCCCCCCC(=O)N[C@@H](C)[C@@H](O)c1ccccc1
MCF7 [1]
  Activity: inactive
MCF7 [2]
  Activity: inactive

## CCCCCCCCCCCCCCN[C@H](C)[C@H](O)c1ccccc1
MCF7 [3]
  Activity: Active

## CCCCCCCCCCCCNC(=O)N[C@H](CO)[C@H](O)c1ccc([N+](=O)[O-])cc1
MCF7 [4]
  Activity: Active
MCF7 [5]
  Activity: Active
MCF7 [6]
  Activity: Active
MCF7 [7]
  Activity: Active
MCF7 [8]
  Activity: Active
MCF7 [9]
  Activity: Active
MCF7 [10]
  Activity: 170%
MCF7 [11]
  Activity: Active
MCF7 [12]
  Activity: Active
MCF7 [13]
  Activity: 80%
MCF7 [14]
  Activity: Active
MCF7 [15]
  Activity: 90%
MCF7 [16]
  Activity: Active
MCF7 [17]
  Activity: Active
MCF7 [18]
  Activity: 45%
MCF7 [19]
  Activity: 80%
MCF7 [20]
  Activity: Active
MCF7 [21]
  Activity: Active
MCF7 [22]
  Activity: 80%

## C[C@@H](NC(=O)CCCCCCCCCCCCCCC[n+]1ccccc1)[C@@H](O)c1ccccc1.[Br-]
MCF7 [23]
  Activity: Dose-dependent effect
MCF7 [24]
  Activity: 190%
MCF7 [25]
  Activity: 300%
MCF7 [26]
  Activity: 142%
MCF7 [27]
  Activity: 310%
MCF7 [28]
  Activity: Dose-dependent effect
MCF7 [29]
  Activity: 157%
MCF7 [30]
  Activity: Active
MCF7 [31]
  Activity: 260%
MCF7 [32]
  Activity: Active
MCF7 [33]
  Activity: Dose-dependent effect
MCF7 [34]
  Activity: Dose-dependent effect
MCF7 [35]
  Activity: 260%

## CCCCCCCCCCCCNC(=O)N[C@H](C)[C@@H](O)c1ccccc1
MCF7 [36]
  Activity: Active
MCF7 [37]
  Activity: Active
MCF7 [6]
  Activity: Active
MCF7 [38]
  Activity: 25%
MCF7 [39]
  Activity: 140%
MCF7 [10]
  Activity: 180%
MCF7 [40]
  Activity: Active
MCF7 [41]
  Activity: Active
MCF7 [42]
  Activity: Active
MCF7 [43]
  Activity: 25%

— ChEMBL document CHEMBL1143123, “Novel analogs of D-e-MAPP and B13. Part 2: signature effects on bioactive sphingolipids” (2008)
